Bioassay records from PubChem.
GPR7 antag – GPR7 receptor antagonists, primary screen, cell-based, fluorescence, single concentration; Neuropeptides B/W receptor type 1 (Homo sapiens), P48145; GPR7-expressing cells, fluorescence antagonist assay; inhibition, % at 4.4 µM; 290,000 compounds, 1.1% hits; AID 1861, 2009; in the data active means inhibition above about 16%, passing the limit was not always enough;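 further: cells stimulated with the agonist NPW; 0% = agonist with vehicle and 100% = vehicle without agonist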
Target sequence (P48145 whole entry, looked up): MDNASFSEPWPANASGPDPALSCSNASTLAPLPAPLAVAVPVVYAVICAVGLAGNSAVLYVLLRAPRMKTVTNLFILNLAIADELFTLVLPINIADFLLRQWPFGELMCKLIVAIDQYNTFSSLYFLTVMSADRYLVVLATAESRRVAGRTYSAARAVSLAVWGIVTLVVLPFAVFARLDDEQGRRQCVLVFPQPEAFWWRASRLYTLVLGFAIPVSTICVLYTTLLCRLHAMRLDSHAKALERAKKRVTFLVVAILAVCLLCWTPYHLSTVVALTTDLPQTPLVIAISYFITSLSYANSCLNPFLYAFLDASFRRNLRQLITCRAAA
OX1R antag-1 – OX1R (HCRTR1) antagonists, primary screen, fluorescence, CHO/OX1R cells, Fluo-8 calcium, orexin A | Orexin/Hypocretin receptor type 1 (Homo sapiens), O43613 | Fluo-8 calcium fluorescence | inhibition, % at 5 µM | 330,000 compounds, 0.43% hits;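 active means inhibition above its plate's threshold, mean inhibition of all tested compounds on the plate plus 3 SD, cut at about 37% in these data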;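 further: 0% = orexin A challenge wells and 100% = SB-334867-A antagonist wells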
TAAR1 antagonist – human TAAR1 antagonists, primary screen, Fluo-8 calcium fluorescence, CHO RD-HGA16 cells | Trace amine-associated receptor 1 (Homo sapiens), Q96RJ0 | antagonist | inhibition, % at 3 µM | 360,000 compounds, 1.5% hits;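 active means inhibition above a per-plate cutoff, the mean inhibition of test compounds on that plate plus 3 SD, cut at about 49% in these data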;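 further: 0% = DMSO plus EC80 beta-PEA response and 100% = DMSO alone without agonist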
Target sequence (Q96RJ0 whole entry, looked up): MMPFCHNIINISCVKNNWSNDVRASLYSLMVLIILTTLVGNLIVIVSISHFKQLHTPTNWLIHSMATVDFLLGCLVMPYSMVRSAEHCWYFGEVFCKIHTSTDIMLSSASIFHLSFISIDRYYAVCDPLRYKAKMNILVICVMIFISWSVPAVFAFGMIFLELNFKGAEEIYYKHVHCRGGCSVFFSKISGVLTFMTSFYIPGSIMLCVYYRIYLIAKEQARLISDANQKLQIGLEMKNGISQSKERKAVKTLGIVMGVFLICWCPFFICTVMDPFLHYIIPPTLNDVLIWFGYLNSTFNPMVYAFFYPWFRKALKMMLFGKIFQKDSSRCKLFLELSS
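Material: CHO RD-HGA16 cells bearing hTAAR1; compound dosing: one-point dosing, 3 µM nominal final; schedule: dye loading 75 min at 37 °C, then 30 min room temperature; measured by: calcium fluorescence with Fluo-8; control set: vehicle and agonist controls; replication: n of 1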
TAAR1 agonist – human TAAR1 agonists, primary screen, Fluo-8 calcium fluorescence, CHO RD-HGA16 cells | Trace amine-associated receptor 1 (Homo sapiens), Q96RJ0 | vehicle wells 0%, saturating PEA agonist 100% | activation, % at 3 µM | 360,000 compounds, 0.99% hits;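 active means activation above the mean activation of all test compounds in the run plus 3 SD, cut at about 38% in these data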
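Test system: RD-HGA16 (CHO) cells co-expressing Gα16 and hTAAR1 | Doses: Single dose, 3 µM | Schedule: 17-24 h seeding, 75 min 37 °C dye, 30 min RT | Evaluation: % activation from peak over basal fluorescence ratio, DMSO-to-PEA scaled | Technique: Kinetic Fluo-8 calcium fluorescence | Benchmarks: Low control DMSO, high control PEA (EC100)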
OX1R antag-2 – antagonists of human orexin 1 receptor (OX1R) | OX1R-expressing cells, FRET antagonist read-out | 330,000 compounds, 1.8% hits | inhibition, % at 6.6 µM; in the data active means inhibition mostly above about 38%, no sharp cut-off; inactive means mostly below about 40%;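 further: 0% = agonist challenge alone and 100% = reference antagonist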
CHO parental Ca – ATP-evoked calcium signal inhibitors, parental CHO, primary screen, counter-screen for OX1R antagonist project, cell-based, fluorescence, Fluo-8 calcium dye. parental CHO-K1, ATP-induced calcium, Fluo-8 fluorescence. inhibition, % at 5.6 µM. 330,000 compounds, 0.63% hits;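 active means inhibition above that plate's mean sample inhibition plus 3 SD, cut at about 26% in these data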;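 further: 0% = ATP-challenged DMSO wells and 100% = DMSO wells without ATP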
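Material – parental CHO cells · Reagent – ATP stimulus · Compound – single nominal dose of 5.6 µM per compound · Detection – Fluo-8 fluorescence · Read-out basis – percent inhibition of calcium signal · Controls – ATP-challenged DMSO wells low, unchallenged DMSO wells high · Repeats – no replicates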
* = called active by the depositor; x = no result shown. A selection: hits, their analogues and other compounds. The true share with any hit is near 4.5%.

SMILES | GPR7 antag | OX1R antag-1 | TAAR1 antagonist | TAAR1 agonist | OX1R antag-2 | CHO parental Ca
CCNC(=O)C1(C)CCCN1Cc1ccccc1Cl (centres undefined) | x | x | -12 | -1 | x | x
c1cncc(CSc2nnc3ccc(-c4ccncc4)nn23)c1 | -8 | -8 | -12 | 1 | 39* | -4
COc1ccc(C(=O)N(C)[C@H]2C[C@H]3c4[nH]c5c(-c6ccccc6)cccc5c4CCN3C(=O)[C@H]2[C@H](C)O)cc1 | x | x | 24 | 6 | x | x
COc1ccc(NCc2n[nH]c(=O)c3ccccc23)cc1 | -7 | -8 | -3 | 1 | 16 | -10
O=c1ccc2cc3c([nH]c4ccc(Br)cc43)oc-2c1O | -1 | 7 | 11 | 38* | 33 | -6
COc1ccc(CCNC(=O)COC(=O)/C=C/c2ccc3c(c2)OCO3)cc1 | x | -21 | 7 | 8 | 20 | 32*
CCC(=O)NC1=C(Cl)C(=O)C(NC(=O)CC)=C(Cl)C1=O | -26 | x | 50* | 46* | x | x
CC(=O)c1c(C)[nH]c(C(=O)COC(=O)CN2C(=O)C3CCCCC3C2=O)c1C (centres undefined) | x | -1 | 2 | 13 | 3 | -6
OC(c1nc2ccccc2[nH]1)C(O)c1nc2ccccc2[nH]1 (centres undefined) | -10 | -18 | -13 | 5 | -8 | -16
O=C(COC(=O)c1cccc2c1C(=O)c1ccccc1C2=O)NC1CCCCC1 | -6 | -20 | 49* | 7 | 22 | -24
N=c1c(C(=O)NCc2ccc3c(c2)OCO3)cc2c(=O)n3ccccc3nc2n1CC1CCCO1 (centres undefined) | 22 | -31 | -18 | -2 | 69* | -19
COc1ccc(S(=O)(=O)Nc2ccc3c(c2)n(C)c(=O)n3C)cc1C | 14 | -1 | 9 | 8 | 8 | -12
COc1ccc(C2=Nn3c(nnc3-c3ccccc3F)SC2)cc1OC1CCOC1 (centres undefined) | x | -12 | 28 | 7 | 13 | -19
O=C1c2ccccc2C(=O)N1c1nccs1 | x | x | -16 | 3 | x | x
O=C(Nc1ccc(Cl)cc1)Nc1ccc(Cl)c(Cl)c1 | x | 84* | 66* | 18 | 43* | 79*
CC(NC(=O)c1c(N)[nH]c(C(=O)c2ccccc2)c1-c1ccccc1Br)c1cccc2ccccc12 (centres undefined) | x | x | -9 | 9 | x | x
O=C(NCC1COc2ccccc2O1)C1CCCN(S(=O)(=O)c2cccc3cccnc23)C1 (centres undefined) | -7 | -24 | -5 | 13 | 56* | -15
Cc1ccc(OCCNS(=O)(=O)c2ccc(N3CCCC3=O)cc2)cc1C | -3 | 34 | -15 | 8 | 35* | 9
CCOc1ccc(OCCSc2nnnn2-c2ccccc2)cc1 | 0 | -21 | 29 | 14 | 30 | -8
CCc1ccc(OC)c(S(=O)(=O)Nc2ccc(Cc3ccncc3)cc2)c1 | 4 | -3 | 7 | 17 | 42 | 48*
CC1CCCC(NC(=O)C2N(CCCN3CCCC3)C(=O)C3C(C(=O)Nc4cccc(Cl)c4)C4C=CC32O4)C1C (centres undefined) | -1 | -19 | 15 | -4 | 12 | -26
O=c1oc2ccccc2c(O)c1CN1CCCCC1 | 12 | 7 | 0 | 9 | 68* | 1
COc1ccccc1CCn1cnc(-c2ccc(F)cc2F)c1CC(C)C | x | x | 15 | 14 | x | x
Cc1cccc2c(Cl)cc(=O)[nH]c12 | -14 | x | -6 | 7 | x | x
COC(=O)c1ccccc1OC(=O)c1cc2ccccc2oc1=O | 10 | -29 | -16 | 0 | 31* | -7
SMILES | GPR7 antag | OX1R antag-1 | TAAR1 antagonist | TAAR1 agonist | OX1R antag-2 | CHO parental Ca
CCCCN1CC(COCc2ccccc2)Oc2cccc(OCCN3C(=O)[C@@H]4[C@H](C3=O)C3C=C[C@H]4C3)c2S1(=O)=O (some centres undefined) | x | x | 70* | 18 | x | x
Cn1c(=O)c2c(-c3ccccc3)n(-c3ccccc3Br)cc2n(C)c1=O | x | x | 53* | 7 | x | x
CN(C)C=NC(=O)c1ccc([N+](=O)[O-])c(CS(=O)(=O)c2ccc(Cl)cc2)c1 | -2 | -9 | -5 | 11 | 72* | -9
Fc1ccc(F)c(NC(=S)NCCc2ccccc2)c1 | -4 | -7 | 8 | 3 | 38 | 11
O=C(Nc1ccc(Oc2ccccc2)cc1)C1CCN(c2c3c(nc4ncnn24)CCC3)CC1 | -17 | 36* | 57* | 28 | 27 | 49*
CC(C)CCNC(=O)C(c1cccnc1)N(CCc1ccccc1)C(=O)Cn1nnc2ccccc21 (centres undefined) | -1 | -22 | 8 | 39* | 20 | -15
O=C(NCCc1ccccc1)C1CCC(CNS(=O)(=O)c2ccccc2)CC1 (centres undefined) | 21 | -14 | 5 | 28 | 4 | 5
CCc1noc(C)c1C(=O)NCCN1C(=O)S/C(=C\c2ccccc2F)C1=O | x | x | 11 | 11 | x | x
CCOC(=O)c1c(NC(=O)CN2CCN(C(=O)c3ccco3)CC2)sc2c1CCCC2 | 0 | 70* | 9 | 8 | 15 | 60*
Nc1nc(SCC(=O)c2ccc([N+](=O)[O-])cc2)n[nH]1 | 0 | -5 | 10 | 2 | 49* | -9
COc1ccc(CN2c3ccccc3C(=O)CS2(=O)=O)cc1OC | x | x | -4 | 0 | x | x
Cc1cccc(N=Nc2ccc(O)c3ncccc23)c1 | -4 | 48* | 76* | 30 | 24 | 68*
CCC(CC)c1nnc(NC(=O)c2ccc3ccccc3n2)s1 | -2 | -3 | 2 | 16 | 49* | -19
CN(CCOc1ccccc1)CC(=O)Nc1cc([N+](=O)[O-])ccc1Cl | -4 | -19 | 14 | -3 | 62* | -4
CC(=O)c1ccc(NC(=O)COC(=O)/C=C/c2cccs2)cc1 | x | 26 | 19 | 12 | 50* | -16
NC1=NC[C@H](Cc2ccccc2)N1CCCCC1CCCCC1 | x | 75* | 58* | 33 | -12 | 74*
COc1ccc2nc(NN=Cc3cccc(C)n3)cc(C)c2c1 | x | x | -11 | 2 | x | x
Oc1cccc(N2CCN(c3cccc(O)c3)CC2)c1 | x | x | -9 | 4 | x | x
CC(C)[C@H](NC(=O)NC1CCCc2ccccc21)C(=O)O (some centres undefined) | -3 | -23 | 4 | 15 | 8 | -6
